Data: ChEMBL document CHEMBL1153436, “2-Pyridyl P1'-substituted symmetry-based human immunodeficiency virus protease inhibitors (A-792611 and A-790742) with potential for convenient dosing and reduced side effects” (J Med Chem, 2009)
pEC50, pIC50, pKi: −log10 of the molar value.

Key:
[1] = test system: Human immunodeficiency virus 1; experiment: Antiviral activity against HIV1 bearing protease gene with B26 mutation infected in human MT4 cells after 5 days by MTT assay; format: functional, organism-based; conditions: Human immunodeficiency virus 1, MT4, 120 h
[2] = test system: Human immunodeficiency virus 1; experiment: Antiviral activity against HIV1 bearing protease gene with P25 mutation infected in human MT4 cells after 5 days by MTT assay; format: functional, organism-based; conditions: Human immunodeficiency virus 1, MT4, 120 h
[3] = test system: Rattus norvegicus; experiment: Toxicity in Gunn rat assessed as unconjugated-bilirubin level at 125 mg/kg coadministered with ritonavir measured on day 1; format: organism-based; parameters: dose 125 mg/kg; conditions: in vivo
Outline: (§1)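 Gunn rats (n = 8-10 per arm) dosed orally with compound in 5% ethanol/95% propylene glycol with p-toluenesulfonic acid, together with 50 mg/kg RTV. Plasma was sampled 4 h after the first and second doses. Drug was measured by HPLC and bilirubin […]. Change in bilirubin (mg/dL) reported as mean with SD.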

[4] = test system: Serum; experiment: Drug level in Gunn rat serum at 125 mg/kg coadministered with ritonavir measured on day 1; format: ADME, organism-based; parameters: dose 125 mg/kg; conditions: in vivo; outline: as §1
[5] = test system: Serum; experiment: Drug level in Gunn rat serum at 125 mg/kg coadministered with ritonavir measured on day 2; format: ADME, organism-based; parameters: dose 125 mg/kg; conditions: in vivo; outline: as §1
[6] = test system: Human immunodeficiency virus 1; experiment: Antiviral activity against wild-type HIV1 pNL4-3 infected in human MT4 cells after 5 days by MTT assay; format: functional, organism-based; conditions: Human immunodeficiency virus 1, MT4, 120 h
[7] = test system: Human immunodeficiency virus 1; experiment: Antiviral activity against wild-type HIV1 pNL4-3 infected in human MT4 cells after 5 days by MTT assay in presence of 50% human serum; format: functional, organism-based; conditions: Human immunodeficiency virus 1, MT4, 120 h
[8] = test system: Human immunodeficiency virus 1; experiment: Antiviral activity against HIV1 bearing protease gene with A17 mutation infected in human MT4 cells after 5 days by MTT assay; format: functional, organism-based; conditions: Human immunodeficiency virus 1, MT4, 120 h
Outline: (§2)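 HIV-1 A17 mutant clone carrying protease mutations L10F, V32I, M46I, I47V, Q58E and I84V, generated by in vitro serial passage under LPV/RTV. EC50 was determined in MT-4 cells. Wild-type reference strain was HIV-1 pNL4-3.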

[9] = test system: Human immunodeficiency virus 1; experiment: Fold resistance, ratio of EC50 for HIV1 bearing protease gene with A17 mutation to EC50 for wild-type HIV1 pNL4-3; format: functional; outline: as §2
[10] = Half life in Sprague-Dawley rat at 5 mg/kg, iv; format: ADME, organism-based; parameters: dose 5 mg/kg, route intravenous; conditions: in vivo
Outline: (§3)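 Male Sprague-Dawley-derived rats (n = 3) dosed iv or by oral gavage with 5 mg/mL solutions in 5% dextrose containing 20% ethanol, 30% propylene glycol and methanesulfonic acid equivalents. Plasma was sampled at 10 time points over 8 h, extracted into ethyl acetate/hexane and analysed by reversed-phase HPLC with internal standard. AUC in µg·h/mL.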

[11] = Clearance in Sprague-Dawley rat at 5 mg/kg, iv; format: ADME, organism-based; parameters: dose 5 mg/kg, route intravenous; conditions: in vivo; outline: as §3
[12] = Oral bioavailability in Sprague-Dawley rat at 5 mg/kg; format: ADME, organism-based; conditions: in vivo; outline: as §3
[13] = AUC in Sprague-Dawley rat at 5 mg/kg, po; format: ADME, organism-based; parameters: dose 5 mg/kg, route oral; conditions: plasma; outline: as §3
[14] = AUC in Sprague-Dawley rat at 5 mg/kg, po in presence of ritonavir; format: ADME, organism-based; parameters: dose 5 mg/kg, route oral; conditions: plasma; outline: as §3
[15] = AUC in dog at 5 mg/kg, po; format: ADME, organism-based, Canis lupus familiaris; parameters: dose 5 mg/kg, route oral; conditions: plasma
Outline: (§4)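 Male and female beagle dogs (n = 3) given oral gavage doses formulated as 5 mg/mL solutions in 5% dextrose with 20% ethanol, 30% propylene glycol and methanesulfonic acid, alone or with RTV (2.5 or 5 mg/kg). Plasma was taken at 12 time points over 12 h, extracted with ethyl acetate/hexane and analysed by reversed-phase HPLC with internal standard. AUC in µg·h/mL; Cmax and C12h in µg/mL.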

[16] = Cmax in dog at 5 mg/kg, po; format: ADME, organism-based, Canis lupus familiaris; parameters: dose 5 mg/kg, route oral; conditions: in vivo; outline: as §4
[17] = AUC in dog at 5 mg/kg, po coadministered with 2.5 mg/kg ritonavir; format: ADME, organism-based, Canis lupus familiaris; conditions: plasma; outline: as §4
[18] = Cmax in dog at 5 mg/kg, po coadministered with 2.5 mg/kg ritonavir; format: ADME, organism-based, Canis lupus familiaris; parameters: dose 5 mg/kg, route oral; conditions: in vivo; outline: as §4
[19] = Concentration of drug after 12 hrs in dog at 5 mg/kg, po coadministered with 2.5 mg/kg ritonavir; format: ADME, organism-based, Canis lupus familiaris; conditions: in vivo, read-out: Drug uptake; outline: as §4
[20] = AUC in dog at 5 mg/kg, po coadministered with 5 mg/kg ritonavir; format: ADME, organism-based, Canis lupus familiaris; conditions: plasma; outline: as §4
[21] = Cmax in dog at 5 mg/kg, po coadministered with 5 mg/kg ritonavir; format: ADME, organism-based, Canis lupus familiaris; parameters: dose 5 mg/kg, route oral; conditions: in vivo; outline: as §4
[22] = Concentration of drug after 12 hrs in dog at 5 mg/kg, po coadministered with 5 mg/kg ritonavir; format: ADME, organism-based, Canis lupus familiaris; conditions: in vivo, read-out: Drug uptake; outline: as §4
[23] = Solubility at pH 7.4; format: physicochemical; conditions: buffer
Outline: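 Solubility measured in µg/mL at pH 7.4 and 25 °C.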

[24] = Protein binding in human plasma by equilibrium dialysis; format: ADME, cell-free; conditions: read-out: PB (converted)
Outline: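 Percentage bound in human plasma, determined by equilibrium dialysis.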

[25] = molecular target: T1, Cytochrome P450 1A2 (Homo sapiens, UniProt P05177); experiment: Inhibition of CYP1A2 assessed as phenacetin O-deethylation; format: ADME
T1 sequence (P05177 whole entry): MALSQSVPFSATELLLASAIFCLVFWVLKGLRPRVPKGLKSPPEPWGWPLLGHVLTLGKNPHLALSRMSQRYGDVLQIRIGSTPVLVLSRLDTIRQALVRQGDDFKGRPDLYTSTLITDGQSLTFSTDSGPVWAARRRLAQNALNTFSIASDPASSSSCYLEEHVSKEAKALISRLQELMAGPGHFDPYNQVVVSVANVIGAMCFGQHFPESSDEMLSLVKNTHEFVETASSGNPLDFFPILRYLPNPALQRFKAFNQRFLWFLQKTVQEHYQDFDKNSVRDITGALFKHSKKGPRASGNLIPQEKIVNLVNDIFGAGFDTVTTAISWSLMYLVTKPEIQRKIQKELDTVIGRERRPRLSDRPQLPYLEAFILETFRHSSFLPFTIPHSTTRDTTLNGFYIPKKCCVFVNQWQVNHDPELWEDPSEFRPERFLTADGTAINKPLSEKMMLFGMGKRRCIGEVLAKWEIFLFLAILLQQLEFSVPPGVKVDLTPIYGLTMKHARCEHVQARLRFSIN
Outline: (§5)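 CYP inhibition in vitro, with probe reactions of phenacetin O-deethylation (CYP1A2), tolbutamide hydroxylation (CYP2C9), S-mephenytoin hydroxylation (CYP2C19) and dextromethorphan O-demethylation (CYP2D6). Reported as IC50 in µM.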

[26] = molecular target: Cytochrome P450 2C9 (Homo sapiens, UniProt P11712); experiment: Inhibition of CYP2C9 assessed as Tolbutamide hydroxylation; format: ADME; outline: as §5
[27] = molecular target: Cytochrome P450 2C19 (Homo sapiens, UniProt P33261); experiment: Inhibition of CYP2C19 assessed as S-mephenytion hydroxylation; format: ADME; outline: as §5
[28] = molecular target: Cytochrome P450 2D6 (Homo sapiens, UniProt P10635); experiment: Inhibition of CYP2D6 assessed as dextromethorphan O-demethylation; format: ADME; outline: as §5
[29] = molecular target: Cytochrome P450 3A4 (Homo sapiens, UniProt P08684); experiment: Inhibition of CYP3A4 assessed as midazolam 1'- hydroxylation; format: ADME
Outline: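 CYP3A4 inhibition was measured as midazolam 1′-hydroxylation and expressed as Ki in nM.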

[30] = Inhibition of HIV protease; parameters: species or system Human immunodeficiency virus
[31] = Inhibition of human pepsin
[32] = molecular target: T2, Renin (Homo sapiens, UniProt P00797); experiment: Inhibition of renin
T2 sequence (P00797 whole entry): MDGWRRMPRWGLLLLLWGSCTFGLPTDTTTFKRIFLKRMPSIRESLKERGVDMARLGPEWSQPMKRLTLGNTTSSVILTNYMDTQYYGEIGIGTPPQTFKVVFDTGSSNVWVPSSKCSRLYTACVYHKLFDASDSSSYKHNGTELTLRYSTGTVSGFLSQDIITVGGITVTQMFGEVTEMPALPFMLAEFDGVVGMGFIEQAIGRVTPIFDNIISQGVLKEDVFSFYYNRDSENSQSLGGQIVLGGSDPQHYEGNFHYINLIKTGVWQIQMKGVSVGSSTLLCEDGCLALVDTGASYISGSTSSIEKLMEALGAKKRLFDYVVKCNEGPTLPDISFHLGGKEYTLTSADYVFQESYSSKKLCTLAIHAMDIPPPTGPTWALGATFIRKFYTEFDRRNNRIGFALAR

[33] = molecular target: Cathepsin D (Homo sapiens, UniProt P07339); experiment: Inhibition of cathepsin D
[34] = test system: Rattus norvegicus; experiment: Toxicity in Gunn rat assessed as unconjugated-bilirubin level at 125 mg/kg coadministered with ritonavir measured on day 2; conditions: in vivo
[35] = AUC in dog at 2.5 mg/kg; format: ADME, organism-based, Canis lupus familiaris; parameters: dose 2.5 mg/kg; conditions: plasma; outline: as §4

Sequence of Cytochrome P450 2D6 (P10635 whole entry): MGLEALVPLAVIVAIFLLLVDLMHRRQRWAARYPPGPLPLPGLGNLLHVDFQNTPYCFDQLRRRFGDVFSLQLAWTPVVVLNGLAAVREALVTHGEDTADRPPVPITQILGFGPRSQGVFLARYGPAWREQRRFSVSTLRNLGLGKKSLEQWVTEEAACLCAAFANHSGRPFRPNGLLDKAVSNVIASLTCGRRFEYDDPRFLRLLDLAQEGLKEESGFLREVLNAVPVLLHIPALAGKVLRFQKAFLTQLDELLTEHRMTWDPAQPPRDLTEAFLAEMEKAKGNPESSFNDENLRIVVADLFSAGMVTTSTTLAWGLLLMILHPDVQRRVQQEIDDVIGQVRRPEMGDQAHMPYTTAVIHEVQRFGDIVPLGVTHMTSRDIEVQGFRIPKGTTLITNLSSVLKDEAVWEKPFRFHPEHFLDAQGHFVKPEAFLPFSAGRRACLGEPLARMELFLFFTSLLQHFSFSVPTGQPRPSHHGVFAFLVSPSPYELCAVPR
Sequence of Cathepsin D (P07339 65-162 limits assumed): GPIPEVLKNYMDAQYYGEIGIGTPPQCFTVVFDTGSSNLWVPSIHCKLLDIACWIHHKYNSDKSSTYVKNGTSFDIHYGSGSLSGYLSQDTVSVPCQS
Sequence of Cathepsin D (P07339 169-412 limits assumed): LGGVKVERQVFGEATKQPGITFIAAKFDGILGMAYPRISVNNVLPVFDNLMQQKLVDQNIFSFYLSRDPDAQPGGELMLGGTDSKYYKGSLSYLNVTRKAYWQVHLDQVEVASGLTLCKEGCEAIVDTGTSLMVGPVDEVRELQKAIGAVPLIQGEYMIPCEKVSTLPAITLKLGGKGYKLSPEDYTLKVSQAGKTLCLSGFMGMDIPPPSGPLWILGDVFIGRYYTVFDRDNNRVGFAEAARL
Sequence of Cytochrome P450 2C9 (P11712 whole entry): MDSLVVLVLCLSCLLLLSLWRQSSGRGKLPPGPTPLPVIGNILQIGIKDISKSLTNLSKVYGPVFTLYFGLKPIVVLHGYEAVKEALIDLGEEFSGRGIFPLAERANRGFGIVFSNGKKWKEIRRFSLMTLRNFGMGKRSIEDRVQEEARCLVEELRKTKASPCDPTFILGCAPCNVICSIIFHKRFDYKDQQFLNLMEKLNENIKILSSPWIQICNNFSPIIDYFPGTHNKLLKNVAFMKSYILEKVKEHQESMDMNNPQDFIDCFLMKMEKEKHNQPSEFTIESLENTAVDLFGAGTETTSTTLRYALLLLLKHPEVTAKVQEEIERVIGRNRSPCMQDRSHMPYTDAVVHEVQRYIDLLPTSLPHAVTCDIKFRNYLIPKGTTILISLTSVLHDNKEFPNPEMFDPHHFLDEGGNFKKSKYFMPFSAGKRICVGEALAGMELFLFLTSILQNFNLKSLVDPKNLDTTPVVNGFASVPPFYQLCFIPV
Sequence of Cytochrome P450 2C19 (P33261 whole entry): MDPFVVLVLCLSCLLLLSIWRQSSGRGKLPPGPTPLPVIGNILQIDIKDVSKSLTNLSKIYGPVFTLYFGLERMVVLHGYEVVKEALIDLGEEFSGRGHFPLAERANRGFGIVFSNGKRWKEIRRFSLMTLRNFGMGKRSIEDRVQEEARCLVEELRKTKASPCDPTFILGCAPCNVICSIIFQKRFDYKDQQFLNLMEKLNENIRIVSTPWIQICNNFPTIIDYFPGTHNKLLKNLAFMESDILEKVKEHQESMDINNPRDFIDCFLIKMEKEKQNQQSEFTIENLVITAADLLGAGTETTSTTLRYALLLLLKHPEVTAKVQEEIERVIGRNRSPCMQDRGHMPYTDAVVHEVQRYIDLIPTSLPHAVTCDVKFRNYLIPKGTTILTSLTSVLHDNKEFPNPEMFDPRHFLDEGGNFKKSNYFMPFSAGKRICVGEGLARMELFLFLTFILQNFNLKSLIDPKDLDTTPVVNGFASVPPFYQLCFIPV
Sequence of Cytochrome P450 3A4 (P08684 whole entry): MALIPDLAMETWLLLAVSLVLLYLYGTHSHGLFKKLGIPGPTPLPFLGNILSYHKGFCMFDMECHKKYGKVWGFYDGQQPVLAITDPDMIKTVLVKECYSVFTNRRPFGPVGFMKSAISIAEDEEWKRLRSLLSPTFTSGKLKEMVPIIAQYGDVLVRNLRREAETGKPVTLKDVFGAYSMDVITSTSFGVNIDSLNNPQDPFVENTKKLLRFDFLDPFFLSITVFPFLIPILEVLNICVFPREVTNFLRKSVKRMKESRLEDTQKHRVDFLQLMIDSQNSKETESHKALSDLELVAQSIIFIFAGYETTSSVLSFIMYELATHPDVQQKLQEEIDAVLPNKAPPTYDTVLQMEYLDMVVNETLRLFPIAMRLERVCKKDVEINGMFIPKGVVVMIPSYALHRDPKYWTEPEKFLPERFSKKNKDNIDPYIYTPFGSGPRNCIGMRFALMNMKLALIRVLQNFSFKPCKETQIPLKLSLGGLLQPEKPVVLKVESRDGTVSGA

## COC(=O)N[C@H](C(=O)N[C@@H](Cc1ccc(-c2ccccn2)cc1)C[C@H](O)[C@H](Cc1ccccc1)NC(=O)[C@@H](N1CCN(Cc2ccccc2)C1=O)C(C)(C)C)C(C)(C)C
[1]
  pEC50: 6.85
[2]
  pEC50: 6.99
[3]
  Activity: 0.144 mg/dL
[4]
  Drug uptake: 2.45 µg/mL
[5]
  Drug uptake: 5.33 µg/mL
[6]
  pEC50: 8.70
[7]
  pEC50: 7.92
[8]
  pEC50: 7.66
[9]
  Ratio EC50: 11
[10]
  half-life: 1 h
[11]
  clearance: 19.2 mL/min/kg
[12]
  bioavailability: 3.4%
[13]
  AUC: 150 ng·h/mL
[14]
  AUC: 3500 ng·h/mL
[15]
  AUC: 210 ng·h/mL
[16]
  Cmax: 170 ng/mL
[17]
  AUC: 19000 ng·h/mL
[18]
  Cmax: 3910 ng/mL
[19]
  concentration at 12 h: 68 ng/mL
[20]
  AUC: 41900 ng·h/mL
[21]
  Cmax: 5890 ng/mL
[22]
  concentration at 12 h: 924 ng/mL
[23]
  solubility: < 0.15 µg/mL
[24]
  fraction unbound: 0.0034
[25]
  pIC50: < 5.00
[26]
  pIC50: < 5.00
[27]
  pIC50: < 5.00
[28]
  pIC50: < 5.00
[29]
  pKi: 7.74
[30]
  pKi: 10.82
[31]
  pKi: 3.75
[32]
  pKi: < 5.40
[33]
  pKi: 5.37
[34]
  Activity: 0.133 mg/dL

## CC(C)c1nc(CN(C)C(=O)N[C@H](C(=O)N[C@@H](Cc2ccccc2)C[C@H](O)[C@H](Cc2ccccc2)NC(=O)OCc2cncs2)C(C)C)cs1 [RITONAVIR]
[15]
  AUC: 8800 ng·h/mL
[35]
  AUC: 1560 ng·h/mL
